Data taken from ChEMBL document CHEMBL3414445, “Blood-brain barrier permeable anticholinesterase aurones: synthesis, structure-activity relationship, and drug-like properties” (Eur J Med Chem, 2015).
pIC50: −log10 of the molar value.

Assays:
[1] = target: Acetylcholinesterase (Electrophorus electricus, UniProt O42275); experiment: Inhibition of electric eel AChE incubated for 15 mins using […] substrate by colorimetric Ellman's method
[2] = target: Cholinesterase (Equus caballus, UniProt P81908); experiment: Inhibition of equine serum butyrylcholine esterase incubated for 15 mins using S-butyrylthiocholine chloride substrate by colorimetric Ellman's method
[3] = Selectivity index, ratio of IC50 for equine serum butyrylcholine esterase to IC50 for electric eel AChE
[4] = Half life in Sprague-Dawley rat liver microsomes at 2 uM at pH 7.4 pre-incubated in presence of NADPH regenerating system measured 30 mins after microsomal reactions termination by LC-MS method; assay type: ADME
[5] = test system: Liver microsome; experiment: Drug metabolism in Sprague-Dawley rat liver microsomes assessed as formation of monohydroxylated metabolite at 2 uM at pH 7.4 pre-incubated in presence of NADPH regenerating system measured after 10 to 30 mins by LC-MS method; assay type: ADME; conditions: pH 7.4, 2 µM
In short: (§1)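 Compound added (2 µM final, from DMSO stock), 37 °C; time-0 aliquot and reaction quenched with ice-cold acetonitrile (acetaminophen internal standard) at 10 min, or 30 min for some compounds. Single time-point design; LC-MS (Q-Tof) analysis.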

[6] = test system: Liver microsome; experiment: Drug metabolism in Sprague-Dawley rat liver microsomes assessed as formation of desmethylated metabolite at 2 uM at pH 7.4 pre-incubated in presence of NADPH regenerating system measured after 10 to 30 mins by LC-MS method; assay type: ADME; conditions: pH 7.4, 2 µM; in short: as §1
[7] = Stability in Sprague-Dawley rat liver microsomes assessed as parent compound remaining at 2 uM measured 30 mins after microsomal reactions termination at pH 7.4 pre-incubated in presence of NADPH regenerating system by LC-MS method; assay type: ADME; conditions: read-out: Stability
[8] = in vitro; conditions: PAMPA, pH 7.4
[9] = Retention time of the compound by HPLC-UV method; assay type: physicochemical
[10] = Stability in Sprague-Dawley rat liver microsomes assessed as parent compound remaining at 2 uM measured 10 mins after microsomal reactions termination at pH 7.4 pre-incubated in presence of NADPH regenerating system by LC-MS method; assay type: ADME; conditions: read-out: Stability; in short: as §1
[11] = Half life in Sprague-Dawley rat liver microsomes at 2 uM at pH 7.4 pre-incubated in presence of NADPH regenerating system measured 10 mins after microsomal reactions termination by LC-MS method; assay type: ADME; in short: as §1

Sequence of Acetylcholinesterase (O42275 whole entry): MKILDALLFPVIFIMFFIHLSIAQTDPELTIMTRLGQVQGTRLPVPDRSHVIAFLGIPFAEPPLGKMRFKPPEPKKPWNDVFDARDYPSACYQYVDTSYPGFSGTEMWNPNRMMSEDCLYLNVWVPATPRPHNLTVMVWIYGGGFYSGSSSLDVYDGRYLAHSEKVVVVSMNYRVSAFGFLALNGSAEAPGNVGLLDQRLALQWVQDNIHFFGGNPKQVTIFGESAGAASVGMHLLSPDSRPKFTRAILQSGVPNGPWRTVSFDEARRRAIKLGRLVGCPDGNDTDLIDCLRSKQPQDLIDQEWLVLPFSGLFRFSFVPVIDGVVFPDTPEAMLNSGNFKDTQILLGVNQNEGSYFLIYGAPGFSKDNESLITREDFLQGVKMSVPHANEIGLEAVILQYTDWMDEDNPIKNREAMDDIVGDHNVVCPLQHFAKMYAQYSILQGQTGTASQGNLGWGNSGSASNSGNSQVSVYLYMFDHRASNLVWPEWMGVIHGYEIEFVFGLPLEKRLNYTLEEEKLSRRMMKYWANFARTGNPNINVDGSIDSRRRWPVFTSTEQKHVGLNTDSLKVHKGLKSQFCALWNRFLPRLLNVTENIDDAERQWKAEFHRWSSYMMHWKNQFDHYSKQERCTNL
Sequence of Cholinesterase (P81908 whole entry): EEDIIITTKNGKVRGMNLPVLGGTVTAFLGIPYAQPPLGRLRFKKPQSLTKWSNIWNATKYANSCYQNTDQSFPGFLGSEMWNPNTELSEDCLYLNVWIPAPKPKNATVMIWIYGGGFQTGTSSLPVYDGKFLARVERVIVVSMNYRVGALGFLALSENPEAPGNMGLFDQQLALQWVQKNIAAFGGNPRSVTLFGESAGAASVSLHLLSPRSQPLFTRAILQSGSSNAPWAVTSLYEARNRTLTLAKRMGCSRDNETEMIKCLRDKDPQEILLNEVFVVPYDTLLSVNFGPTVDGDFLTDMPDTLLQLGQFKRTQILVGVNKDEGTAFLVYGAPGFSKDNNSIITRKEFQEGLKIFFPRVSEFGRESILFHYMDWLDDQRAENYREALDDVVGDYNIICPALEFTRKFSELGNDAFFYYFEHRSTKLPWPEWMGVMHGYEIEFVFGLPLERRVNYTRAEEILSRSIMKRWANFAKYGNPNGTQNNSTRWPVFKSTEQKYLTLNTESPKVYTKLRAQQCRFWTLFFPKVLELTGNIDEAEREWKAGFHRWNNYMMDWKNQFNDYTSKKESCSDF

Row | SMILES | pIC50 [1] | pIC50 [2] | Ratio IC50 [3] | other results
1 | COc1ccc2c(c1)O/C(=C\c1ccc(OCCCN(C)C)cc1Cl)C2=O | 4.82 | 4.47 | 2.26 | 
2 | COc1ccc2c(c1)O/C(=C\c1ccc(OCCN(C)C)c(Cl)c1)C2=O | 5.88 | 4.95 | 8.35 | 
3 | O=C1/C(=C/c2ccncc2)Oc2cc(O)ccc21 | < 4.00 | < 4.00 |  | 
4 | COc1ccc2c(c1)O/C(=C\c1ccc(O)cc1)C2=O | < 4.00 | < 4.00 |  | 
5 | CCN(CC)C(=O)Oc1ccc2c(c1)O/C(=C\c1ccc(OCCN(C)C)cc1)C2=O | 5.26 | 5.01 | 1.78 | 
6 | COc1ccc2c(c1)O/C(=C\c1ccc(OCCCN(C)C)cc1)C2=O | 5.61 | 4.52 | 12.5 | 
7 | COc1cc(/C=C2\Oc3cc(OCCN4CCCC4)ccc3C2=O)cc(OC)c1OC | 6.19 | 4.93 | 18.2 | 
8 | COc1cc(/C=C2\Oc3cc(OCCN4CCCCC4)ccc3C2=O)cc(OC)c1OC | 6.37 | 5.21 | 14.6 | half-life at 2 µM [4]: 43.8 min; Drug metabolism [5]: metabolite_detected; Drug metabolism [6]: metabolite_detected; remaining at 0.5 h, 2 µM [7]: 61.9%; Retention_time: 3.7 min; Papp [8]: 21.3 ×10⁻⁶ cm/s
9 | CCN(CC)C(=O)Oc1ccc2c(c1)O/C(=C\c1ccc(N(C)C)cc1)C2=O | < 4.00 | < 4.00 |  | 
10 | CCN(CC)c1ccc(/C=C2\Oc3cc(O)ccc3C2=O)cc1 | < 4.00 | < 4.00 |  | 
11 | CN(C)c1ccc(/C=C2\Oc3cc(O)ccc3C2=O)cc1 | < 4.00 | < 4.00 |  | 
12 | Cn1c(=O)c2[nH]cnc2n(C)c1=O.O [THEOPHYLLINE] |  |  |  | Retention_time [9]: 3.4 min
13 | O=C1/C(=C/c2ccc(OCCN3CCCCC3)cc2)Oc2cc(O)ccc21 | 5.65 | < 4.00 |  | Retention_time: 3.6 min; Papp [8]: 10 ×10⁻⁶ cm/s
14 | CCN(CC)C(=O)Oc1ccc2c(c1)O/C(=C\c1ccc(N(CC)CC)cc1)C2=O | < 4.00 | < 4.00 |  | 
15 | COc1ccc2c(c1)O/C(=C\c1ccc(N(C)C)cc1)C2=O | 4.30 | 4.50 | 0.63 | 
16 | Cn1c(=O)c2c(ncn2C)n(C)c1=O [CAFFEINE] |  |  |  | Retention_time [9]: 3.2 min
17 | CCN(CC)C(=O)Oc1ccc2c(c1)O/C(=C\c1ccc(OCCN3CCCCC3)cc1)C2=O | 6.19 | 5.14 | 11 | remaining at 10 min, 2 µM [10]: 44.3%; half-life at 2 µM [11]: 8.5 min; Retention_time: 4.2 min; Papp [8]: 16.1 ×10⁻⁶ cm/s
18 | O=C1/C(=C/c2ccc(OCCN3CCCC3)cc2Cl)Oc2cc(O)ccc21 | 6.06 | 5.06 | 9.89 | 
19 | COc1ccc2c(c1)O/C(=C\c1ccc(OCCN3CCCCC3)cc1)C2=O | 6.46 | 5.05 | 25.5 | remaining at 10 min, 2 µM [10]: 52.1%; half-life at 2 µM [11]: 10.9 min; Retention_time: 4.5 min; Papp [8]: 20 ×10⁻⁶ cm/s
20 | COc1ccc(/C=C2\Oc3cc(OCCN4CCCCC4)ccc3C2=O)cc1 | 6.07 | 5.16 | 8.13 | remaining at 10 min, 2 µM [10]: 53.6%; half-life at 2 µM [11]: 11.2 min; Retention_time: 4.5 min; Papp [8]: 20 ×10⁻⁶ cm/s
21 | CCN(CC)C(=O)Oc1ccc2c(c1)O/C(=C\c1ccc(OCCN3CCCC3)cc1)C2=O | 6.11 | 5.13 | 9.5 | 
22 | COc1ccc(/C=C2\Oc3cc(O)ccc3C2=O)cc1 | < 4.00 | < 4.00 |  | 
23 | CN(C)CCCOc1ccc(/C=C2\Oc3cc(O)ccc3C2=O)cc1 | 5.10 | < 4.00 |  | 

Row | SMILES | pIC50 [1] | pIC50 [2] | Ratio IC50 [3] | other results
24 | COc1ccc2c(c1)O/C(=C\c1ccc(OCCN3CCCC3)cc1)C2=O | 6.26 | 4.99 | 18.7 | remaining at 10 min, 2 µM [10]: 25.3%; half-life at 2 µM [11]: 5.1 min; Drug metabolism [5]: metabolite_detected; Retention_time: 3.6 min; Papp [8]: 24.7 ×10⁻⁶ cm/s
25 | COc1cc2c(cc1OC)C(=O)C(CC1CCN(Cc3ccccc3)CC1)C2 (stereo not given) [DONEPEZIL] |  |  |  | half-life at 2 µM [4]: 76.5 min; remaining at 0.5 h, 2 µM [7]: 76.2%
26 | COc1ccc(/C=C2\Oc3cc(OCCCN(C)C)ccc3C2=O)cc1 | 4.80 | 4.51 | 1.99 | 
27 | CCN(CC)c1ccc(/C=C2\Oc3cc(OC)ccc3C2=O)cc1 | < 4.00 | < 4.00 |  | 
28 | COc1ccc2c(c1)O/C(=C\c1ccc(OCCN3CCCCC3)c(Cl)c1)C2=O | 6.80 | 5.10 | 49.4 | remaining at 10 min, 2 µM [10]: 59.5%; half-life at 2 µM [11]: 13.4 min; Retention_time: 3.4 min; Papp [8]: 12.2 ×10⁻⁶ cm/s
29 | CCN(CC)C(=O)Oc1ccc(/C=C2\Oc3cc(OC)ccc3C2=O)cc1 | 4.96 | < 4.00 |  | 
30 | COc1ccc2c(c1)O/C(=C\c1ccc(OCCN3CCCCC3)cc1Cl)C2=O | 6.29 | 4.94 | 22.2 | 
31 | CCN(CC)C(=O)Oc1ccc2c(c1)O/C(=C\c1ccc(OCCCN(C)C)cc1)C2=O | 5.48 | 5.21 | 1.85 | 
32 | O=C1/C(=C/c2ccc(OCCN3CCCC3)cc2)Oc2cc(O)ccc21 | 5.49 | < 4.00 |  | 
33 | COc1cc(/C=C2\Oc3cc(OCCCN(C)C)ccc3C2=O)cc(OC)c1OC | 5.01 | < 4.00 |  | 
34 | COc1ccc2c(c1)O/C(=C\c1ccc(OCCN(C)C)cc1)C2=O | 5.71 | 4.59 | 13.1 | 
35 | CN(C)CCOc1ccc(/C=C2\Oc3cc(O)ccc3C2=O)cc1 | 5.26 | < 4.00 |  | 
36 | COc1ccc2c(c1)O/C(=C\c1ccc(OCCCN(C)C)c(Cl)c1)C2=O | 5.79 | 4.67 | 13.4 | 
37 | COc1ccc(/C=C2\Oc3cc(OC)ccc3C2=O)cc1 | < 4.00 | < 4.00 |  | remaining at 10 min, 2 µM [10]: 41.4%; half-life at 2 µM [11]: 7.9 min; Retention_time: 3.9 min; Papp [8]: 9.8 ×10⁻⁶ cm/s
38 | COc1ccc2c(c1)O/C(=C\c1ccncc1)C2=O | < 4.00 | < 4.00 |  | 
39 | C[C@]12CC[C@H]3[C@@H](CCC4=CC(=O)CC[C@@]43C)[C@@H]1CC[C@@H]2O [TESTOSTERONE] |  |  |  | remaining at 10 min, 2 µM [10]: < 0.001%; half-life at 2 µM [11]: 0.48 min
40 | CCN(CC)C(=O)Oc1ccc2c(c1)O/C(=C\c1ccc(OC)cc1)C2=O | < 4.00 | 4.90 |  | 
41 | COc1cc(/C=C2\Oc3cc(OCCN(C)C)ccc3C2=O)cc(OC)c1OC | 4.81 | 4.18 | 4.26 | 
42 | COc1ccc(/C=C2\Oc3cc(OCCN4CCCC4)ccc3C2=O)cc1 | 5.93 | 5.14 | 6.1 | 
43 | COc1ccc2c(c1)O/C(=C\c1ccc(OCCN(C)C)cc1Cl)C2=O | 4.91 | 4.62 | 1.93 | 
44 | COc1ccc(/C=C2\Oc3cc(OCCN(C)C)ccc3C2=O)cc1 | 4.92 | 4.60 | 2.1 | 
45 | O=C1/C(=C/c2ccc(OCCN3CCCC3)c(Cl)c2)Oc2cc(O)ccc21 | 6.54 | 5.00 | 34.3 | 
